Laboratory results: ChEMBL document CHEMBL1128535, “Synthesis using a Fmoc-based strategy and biological activities of some reduced peptide bond pseudopeptide analogues of dynorphin A1” (J Med Chem, 1995)
Each block holds one molecule with its values, some of them ahead of it. *1 amine or outer side, *2 acyl side, *3 side chain or, on linkers, in order; H or OH if unused. Where a SMILES comes first, the peptide text is derived from it. Side-chain parts run from the residue outwards. [ ]: non-standard residue; d: D form. The star is where a group is joined. X2 = CC[C@H](C)[C@H](NC[C@H](CCCCN)N*)C(=O)N[C@@H](CCCN=C(N)N)C(=O)N1CCC[C@H]1C(=O)N[C@@H](CCCCN)C(N)=O; N(2-aminoethyl)Phe = O=C([C@H](Cc1ccccc1)N(CCN[*:3])[*:1])[*:2]; X4 = CC(C)C[C@@H](CN([C@@H](CCCN=C(N)N)C(=O)[*:2])[*:1])N[*:3]; X5 = NCCCC[C@@H](CN([C@@H](CCCN=C(N)N)C(=O)[*:2])[*:1])N[*:3]; X1 = CC(C)C[C@@H](C(=O)[*:2])N(C[C@H](Cc1ccccc1)N[*:3])[*:1]

Key:
Mu-type opioid receptor = Mu-type opioid receptor (Cavia porcellus, UniProt P97266); assay: Binding affinity against Opioid receptor mu 1 from Guinea pig brain homogenate using [3H]DAMGO; format: tissue-based
Cavia porcellus [1] = species on record: Cavia porcellus; assay: Binding affinity against smooth muscle tissue of Guinea pig ileum; format: functional
Summary of the method: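 Longitudinal muscle–myenteric plexus strips from male Hartley guinea pigs (250–500 g) in oxygenated Krebs buffer at 37 °C under 1 g tension. Transmural stimulation at 0.1 Hz, 0.4 ms, supramaximal voltage, with no peptidase inhibitors. Cumulative agonist doses every 3 min; % inhibition of contraction height measured. IC50 from a Hill-equation fit of mean data from 2–4 tissues.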

[2] = target: Kappa-type opioid receptor (Cavia porcellus, UniProt P41144); assay: Binding affinity against Opioid receptor kappa 1 of Guinea pig brain homogenate using [3H]U-69593; format: tissue-based
Cavia porcellus [3] = species on record: Cavia porcellus; assay: Selectivity as ratio of IC50 for mu and kappa opioid receptors
[4] = Selectivity as ratio of IC50 for delta and mu opioid receptors; details: Cavia porcellus
[5] = target: Kappa-type opioid receptor (Cavia porcellus) (UniProt P41144); assay: Ratio of IC50 for central and peripheral kappa opioid receptor binding in guinea pig
Kappa-type opioid receptor (Cavia porcellus), sequence (P41144 whole entry): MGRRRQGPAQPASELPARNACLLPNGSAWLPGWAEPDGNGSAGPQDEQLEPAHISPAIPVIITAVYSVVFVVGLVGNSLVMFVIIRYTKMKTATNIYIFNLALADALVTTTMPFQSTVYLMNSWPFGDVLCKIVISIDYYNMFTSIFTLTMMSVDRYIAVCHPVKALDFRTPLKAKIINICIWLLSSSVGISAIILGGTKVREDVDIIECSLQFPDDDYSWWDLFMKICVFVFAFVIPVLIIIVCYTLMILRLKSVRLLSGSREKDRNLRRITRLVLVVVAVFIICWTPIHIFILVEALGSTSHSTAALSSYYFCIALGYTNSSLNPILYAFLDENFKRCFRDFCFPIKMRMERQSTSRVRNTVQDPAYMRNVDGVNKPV

Mu-type opioid receptor, sequence (P97266 whole entry): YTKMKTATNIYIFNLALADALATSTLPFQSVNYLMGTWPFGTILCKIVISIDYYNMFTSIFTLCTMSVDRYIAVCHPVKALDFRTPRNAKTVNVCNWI
Kappa-type opioid receptor, sequence (P41144 whole entry): as the sequence (P41144 whole entry) above

Compound: CC[C@H](C)[C@H](NC[C@H](CCCCN)NC(=O)[C@H](CCCN=C(N)N)NC(=O)[C@H](CC(C)C)NC(=O)[C@H](Cc1ccccc1)NC(=O)CNC(=O)CNC(=O)[C@@H](N)Cc1ccc(O)cc1)C(=O)N[C@@H](CCCN=C(N)N)C(=O)N1CCC[C@H]1C(=O)N[C@@H](CCCCN)C(N)=O (H-YGGFLR-X2)
IC50 (Mu-type opioid receptor): 9.2 nM | IC50 (Cavia porcellus [1]): 2.8 nM | IC50 [2]: 0.16 nM

Compound: CC[C@H](C)[C@H](NC(=O)[C@H](CCCN=C(N)N)NC[C@H](CCCCN)NC(=O)[C@H](CC(C)C)NC(=O)[C@H](Cc1ccccc1)NC(=O)CNC(=O)CNC(=O)[C@@H](N)Cc1ccc(O)cc1)C(=O)N[C@@H](CCCN=C(N)N)C(=O)N1CCC[C@H]1C(=O)N[C@@H](CCCCN)C(N)=O
IC50 (Mu-type opioid receptor): 9 nM | IC50 (Cavia porcellus [1]): 70.6 nM | IC50 [2]: 0.9 nM

Compound: CC[C@H](C)[C@H](NC(=O)[C@H](CCCN=C(N)N)NC(=O)[C@H](CCCN=C(N)N)NC[C@H](CC(C)C)NC(=O)[C@H](Cc1ccccc1)NC(=O)CNC(=O)CNC(=O)[C@@H](N)Cc1ccc(O)cc1)C(=O)N[C@@H](CCCN=C(N)N)C(=O)N1CCC[C@H]1C(=O)N[C@@H](CCCCN)C(N)=O (H-[X4]([Phe-Gly-Gly-Tyr])RIRPK-NH2)
IC50 (Mu-type opioid receptor): 0.64 nM | IC50 (Cavia porcellus [1]): 21 nM | IC50 [2]: 0.61 nM | Selectivity (Cavia porcellus [3]): 1 | Selectivity [4]: 52 | Ratio [5]: 30.4

Compound: CC[C@H](C)[C@H](NC(=O)[C@H](CCCN=C(N)N)NC(=O)[C@H](CCCN=C(N)N)NC(=O)[C@H](CC(C)C)NC(=O)[C@H](Cc1ccccc1)NC(=O)CNC(=O)CNC[C@@H](N)Cc1ccc(O)cc1)C(=O)N[C@@H](CCCN=C(N)N)C(=O)N1CCC[C@H]1C(=O)N[C@@H](CCCCN)C(N)=O
IC50 (Mu-type opioid receptor): 96 nM | IC50 (Cavia porcellus [1]): 308 nM | IC50 [2]: 8 nM | Selectivity (Cavia porcellus [3]): 12 | Selectivity [4]: 25 | Ratio [5]: 38.5

Compound: CC[C@H](C)[C@H](NC(=O)[C@H](CCCN=C(N)N)NC(=O)[C@H](CCCN=C(N)N)NC(=O)[C@H](CC(C)C)NC(=O)[C@H](Cc1ccccc1)NCCNC(=O)CNC(=O)[C@@H](N)Cc1ccc(O)cc1)C(=O)N[C@@H](CCCN=C(N)N)C(=O)N1CCC[C@H]1C(=O)N[C@@H](CCCCN)C(N)=O (H-[N(2-aminoethyl)Phe]([Gly-Tyr])LRRIRPK-NH2)
IC50 (Mu-type opioid receptor): 1040 nM | IC50 (Cavia porcellus [1]): 20.5 nM | IC50 [2]: 17 nM

Selectivity [4]: 59 | Ratio [5]: 78.4
Compound: CC[C@H](C)[C@H](NC(=O)[C@H](CCCN=C(N)N)NC(=O)[C@H](CCCN=C(N)N)NC[C@H](CCCCN)NC(=O)[C@H](Cc1ccccc1)NC(=O)CNC(=O)CNC(=O)[C@@H](N)Cc1ccc(O)cc1)C(=O)N[C@@H](CCCN=C(N)N)C(=O)N1CCC[C@H]1C(=O)N[C@@H](CCCCN)C(N)=O (H-[X5]([Phe-Gly-Gly-Tyr])RIRPK-NH2)

Compound: CC[C@H](C)[C@@H](CN[C@@H](CCCN=C(N)N)C(=O)N1CCC[C@H]1C(=O)N[C@@H](CCCCN)C(N)=O)NC(=O)[C@H](CCCN=C(N)N)NC(=O)[C@H](CCCN=C(N)N)NC(=O)[C@H](CC(C)C)NC(=O)[C@H](Cc1ccccc1)NC(=O)CNC(=O)CNC(=O)[C@@H](N)Cc1ccc(O)cc1
IC50 (Mu-type opioid receptor): 4 nM | IC50 (Cavia porcellus [1]): 3.7 nM | IC50 [2]: 0.36 nM

Compound: CC[C@H](C)[C@H](NC(=O)[C@H](CCCN=C(N)N)NC(=O)[C@H](CCCN=C(N)N)NC(=O)[C@H](CC(C)C)NC[C@H](Cc1ccccc1)NC(=O)CNC(=O)CNC(=O)[C@@H](N)Cc1ccc(O)cc1)C(=O)N[C@@H](CCCN=C(N)N)C(=O)N1CCC[C@H]1C(=O)N[C@@H](CCCCN)C(N)=O (H-[X1]([Gly-Gly-Tyr])RRIRPK-NH2)
IC50 (Mu-type opioid receptor): 12 nM | IC50 (Cavia porcellus [1]): 16.6 nM | IC50 [2]: 0.55 nM

Compound: CC[C@H](C)[C@H](NC(=O)[C@H](CCCN=C(N)N)NC(=O)[C@H](CCCN=C(N)N)NC(=O)[C@H](CC(C)C)NC(=O)[C@H](Cc1ccccc1)NC(=O)CNC(=O)CNC(=O)[C@@H](N)Cc1ccc(O)cc1)C(=O)N[C@@H](CCCCN)CN1CCC[C@H]1C(=O)N[C@@H](CCCCN)C(N)=O
IC50 (Mu-type opioid receptor): 5.2 nM | IC50 (Cavia porcellus [1]): 2.1 nM | IC50 [2]: 0.24 nM
